# An excerpt weighted towards active compounds, which were near 4.8% of everything screened.
# NF-kB expr up – NF-kB expression increase, human neuronal cells; 1.6% of 190,000 active; fold change at 12.5 µM; NF-kB reporter expression; active compounds read high; in the data active = fold change above about 3.3
# APP 5'UTR act – activates APP 5'UTR luciferase reporter | 1% of 190,000 active | SH-SY5Y APP 5'UTR luciferase reporter, luminescence; zero percent = DMSO vehicle wells | AID 1276 | activation, % at 2 µM;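 active = activation above a set limit, based on mean plus 3 SD of controls, cut at about 140% in these data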
# FLuc stim CS – firefly luciferase counter-screen for stimulation assays | activation factor at 10 µM | AID 1027 | ATPlite luciferase biochemical, luminescence, 10 min; 0 = ATP-free wells, 1 = DMSO control | 200,000 tested, under 10 active;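 active = luciferase activation factor, scaled between plate controls, of at least 2 with compound at 10 µM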
# Target sequence (P08659 whole entry, looked up): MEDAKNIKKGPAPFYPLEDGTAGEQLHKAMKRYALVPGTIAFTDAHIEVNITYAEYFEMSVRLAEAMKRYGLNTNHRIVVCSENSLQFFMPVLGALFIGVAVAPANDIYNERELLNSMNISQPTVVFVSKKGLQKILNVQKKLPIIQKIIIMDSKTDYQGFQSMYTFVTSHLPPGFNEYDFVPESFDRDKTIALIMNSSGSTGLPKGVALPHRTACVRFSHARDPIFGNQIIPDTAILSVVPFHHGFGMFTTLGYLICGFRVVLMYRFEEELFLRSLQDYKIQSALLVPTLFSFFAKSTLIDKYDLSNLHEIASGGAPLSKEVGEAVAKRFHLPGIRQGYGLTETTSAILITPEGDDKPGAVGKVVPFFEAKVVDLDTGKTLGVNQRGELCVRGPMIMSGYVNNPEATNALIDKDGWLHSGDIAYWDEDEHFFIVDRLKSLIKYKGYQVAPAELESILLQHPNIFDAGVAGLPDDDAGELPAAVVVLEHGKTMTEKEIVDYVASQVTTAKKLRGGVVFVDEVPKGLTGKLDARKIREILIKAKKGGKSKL
#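 Assay system: Luciferase/luciferin detection reagent, cell-free biochemical luciferase assay / Also added: ATP substrate / Schedule: 10 min at ambient temperature / Measured by: luminescence measurement of luciferase light output / Benchmarks: low control with PBS replacing ATP, high control enzyme plus ATP without compound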
# APP 5UTR inh – APP translation inhibition | SH-SY5Y APP 5'UTR-luciferase reporter, luminescence | inhibition, % at 2 µM | 0.82% of 190,000 active;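 active = inhibition above a set limit, derived from the sample mean plus 3 SD, cut at about 45% in these data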
# STAT1 act – activators of IFN-gamma induced STAT1 signaling. NIH 3T3 STAT1-luciferase reporter, luminescence; 100% = IFN-gamma alone, no compound. activation (% of control), % at 5.5 µM. 2.6% of 200,000 active. AID 932;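 active = activation above the screen-wide mean activation plus 3 SD, cut at about 130% in these data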;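 note: raw ratio to IFN-gamma control signal so 100% means no change and 0% no light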
# FLuc inhib CS – inhibits firefly luciferase, flagging false hits in luciferase inhibition screens; P08659; ATPLite firefly luciferase biochemical luminescence, 10 min; inhibition, % at 10 µM; 1.5% of 200,000 active; AID 1006;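 active = inhibition above about 50% when tested at 10 µM, limit read from the data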
# An asterisk follows results filed as active; / = no result given.
SMILES,NF-kB expr up,APP 5'UTR act,FLuc stim CS,APP 5UTR inh,STAT1 act,FLuc inhib CS
CC(=O)N(Cc1ccc2c(c1)OCO2)C1CC(=O)N(CCc2ccccc2)C1=O (configuration not stated),1.2,-5,1.1,6,98,-7
CCc1ccc(C(=O)NC(=S)Nc2ccc3c(c2)OCCO3)cc1,5.4*,136*,1,-136,146*,4
COc1ccc(NC2=C(Cl)C(=O)N(CCc3ccccc3)C2=O)cc1,2.8,87,1,-87,142*,2
O=C(c1ccc2c(c1)OCCO2)N1CCN(c2ccc([N+](=O)[O-])cc2)CC1,1.2,-15,1.1,15,96,-5
Cc1csc(SC(C)C(=O)NCC2CCCCC2)n1 (configuration not stated),1.5,0,1,0,90,-1
COC(=O)N/N=C/c1c[nH]c2ccccc12,1.3,10,1,-10,106,0
O=C1c2ccccc2-c2nnc(-c3ccc(F)cc3)cc21,4.5*,144*,0.2,-144,115,79*
CC1CCCCN1Cc1c(O)ccc2c(=O)c(-c3nc4ccccc4s3)c(N)oc12 (configuration not stated),1,-13,0.9,13,106,6
O=C(NC(=S)Nc1ccc2[nH]ncc2c1)c1ccccc1,1.5,51,1,-51,101,1
Cc1ccc(NC2=C(N3CCOCC3)C(=O)c3ccccc3C2=O)cc1,1.8,151*,0.4,-151,128,56*
Cc1ccc(S(=O)(=O)N(C)C)cc1NC(=O)COC(=O)/C(=C/c1ccc(F)cc1)c1cccs1,1.2,15,1.1,-15,97,-9
CC(=O)c1ccc(N2Cc3ccccc3C2=NC(=O)c2cccs2)cc1,3,86,0.9,-86,135*,11
Cc1ccc2c(CC(=O)N3CCc4ccccc43)coc2c1,2.7,119,0.7,-119,138*,34
Cc1ccc(C(=O)COC(=O)CCC(=O)Nc2cccc(Cl)c2)cc1[N+](=O)[O-],1.2,-17,1.1,17,113,-7
CCOc1ccccc1NC(=O)CN(c1ccc(OC)cc1)S(=O)(=O)c1c(C)noc1C,2.4,-89,1.1,89*,107,-5
COC(=O)c1ccc(NC(=O)C(=O)c2cccn2C)cc1,8.4*,1,0.2,-1,56,84*
O=C(Nc1nc(NC(=O)c2ccco2)n(-c2ccccc2)n1)c1ccccc1,1.8,-46,1,46*,101,0
CSc1sc(C(=O)O)c(C)c1C(C)=O,1.1,12,1,-12,105,-2
CN(C)c1ccc(/C=N/NC(=O)c2ccccc2Cl)cc1,2.1,-9,0.9,9,127,12
O=C(Nc1ccc(Cl)cc1)N1CCOC12CCCCC2,1.1,7,1,-7,96,1
Cc1ccc(/C(N)=N/OC(=O)Cc2ccccc2)cc1,2.4,53,0.8,-53,133*,20
CC(=O)CCc1c(C)nc2ccc(C)cc2c1Cl,1.5,24,1,-24,123,-4
